Here are results for 15 compounds from ChEMBL document CHEMBL1799983, “Anti-inflammatory and cytotoxic neoflavonoids and benzofurans from Pterocarpus santalinus” (J Nat Prod, 2011).

Converted amounts (≈) assume the structure as drawn. Bounds are passed on as bounds.

Experiment [1] is described as follows: Antiinflammatory activity in human neutrophils assessed as inhibition of FMLP/CB-induced elastase release at 10 ug/ml. Format: functional, Neutrophil. The conditions noted are these: for inhibition at 10 µg/mL: Homo sapiens, Neutrophil. The essentials: (§1)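 Percentage inhibition in human neutrophils, measured at 10 μg/mL test concentration and reported as mean ± SEM (n = 3–5). Significance was tested against the control value at p < 0.05, 0.01 and 0.001. LY294002 was the positive control.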

A short description of experiment [2]: Antiinflammatory activity in human neutrophils assessed as inhibition of FMLP/CB-induced superoxide anion generation. Format: functional, cell-based. Particulars: Neutrophil; call rule not given here. The essentials:
(§2)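 IC50 (concentration giving 50% inhibition) in human neutrophils, reported as mean ± SEM, n = 3–5. LY294002, a phosphatidylinositol-3-kinase inhibitor, served as the positive control for both superoxide anion generation and elastase release.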

In experiment [3] the test system is A549. Kind of experiment: Cytotoxicity against human A549 cells by MTT assay. The experiment is classed as functional, cell-based. The method, boiled down: (§3)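 Fractions and isolates were screened against the cancer cell lines by a colorimetric MTT assay run to an established protocol, with doxorubicin as the positive control.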
(In general: Tetrazolium assays rely on reduction of a dye to a coloured formazan, in cell work by metabolically active cells.)

Experiment [4] relates to Ca9-22. Kind of experiment: Cytotoxicity against human Ca9-22 cells by MTT assay. Format: functional, cell-based. The essentials:
as §3

Experiment [5] concerns MDA-MB-231. Kind of experiment: Cytotoxicity against human MDA-MB-231 cells by MTT assay. Format: functional, cell-based. The method, boiled down: as §3
The test system of experiment [6] is MCF7. Briefly: Cytotoxicity against human MCF7 cells by MTT assay. The experiment is classed as functional, cell-based. The method, boiled down:
as §3

Experiment [7] concerns HepG2. Briefly: Cytotoxicity against human HepG2 cells by MTT assay. Format: functional, cell-based. The method, boiled down: as §3
A short description of experiment [8]: Cytotoxicity against human Hep3B cells by MTT assay. Format: functional, cell-based, Hep 3B2. The method, boiled down: as §3
Experiment [9] in a line: Antiinflammatory activity in human neutrophils assessed as inhibition of FMLP/CB-induced elastase release. The experiment is classed as functional, cell-based. The conditions noted are these: Neutrophil. The essentials: as §2
Experiment [10] is described as follows: Antiinflammatory activity in human neutrophils assessed as inhibition of FMLP/CB-induced superoxide anion generation at 10 ug/ml. Format: functional, Neutrophil. The method, boiled down: as §1
The subject of experiment [11] is Neutrophil. Kind of experiment: Ratio of LY294002 IC50 to compound IC50 for FMLP/CB-induced elastase release in human neutrophils. The experiment is classed as functional.
The mark [12] stands for this setting: Homo sapiens, A549, read-out: IC50.
[13] abbreviates: Homo sapiens, Ca9-22, read-out: IC50.
Setting [14] is: Homo sapiens, MDA-MB-231, read-out: IC50.
Setting [15] is: Homo sapiens, MCF7, read-out: IC50.
[16] abbreviates: Homo sapiens, HepG2, read-out: IC50.
The mark [17] stands for this setting: Homo sapiens, Hep3B, read-out: IC50.

The inhibition is the change of the read-out against control, counted positive when it falls. By IC50 is commonly meant the concentration at which inhibition is half-maximal.

Regarding `COc1cc(C2CCOc3cc(OC)c(O)cc32)ccc1O` (stereo not drawn) [PTEROLINUS J], the inhibition at 10 µg/mL in experiment [1] stood at 16.6%. The IC50 in experiment [2] is 2.1 µg/mL (≈ 6.95 µM); in [3] (setting [12]) it was > 17.1 µg/mL; in experiment [4] (setting [13]), > 17.1 µg/mL; in [5] (setting [14]), > 17.1 µg/mL; in [6] (setting [15]), > 17.1 µg/mL; in experiment [7] (setting [16]) it was > 17.1 µg/mL. Also, the IC50 in experiment [8] (setting [17]) is > 17.1 µg/mL.
Turning to `COc1ccc([C@H]2Oc3cc(OC)c(O)cc3[C@@H]2C)cc1O` [MELANOXIN], the inhibition at 10 µg/mL in experiment [1] was found to be 33.3%. The IC50 came to 0.69 µg/mL (≈ 2.28 µM) in [2]; 7.7 µg/mL (≈ 25.5 µM) in [3] (setting [12]); 7.7 µg/mL (≈ 25.5 µM) in experiment [4] (setting [13]); 7.7 µg/mL (≈ 25.5 µM) in [5] (setting [14]); 7.7 µg/mL (≈ 25.5 µM) in experiment [6] (setting [15]); 7.7 µg/mL (≈ 25.5 µM) in [7] (setting [16]). In addition, the IC50 in experiment [8] (setting [17]) was found to be 7.7 µg/mL (≈ 25.5 µM).
`COc1ccc(-c2c(C)oc3cc(OC)c(O)cc23)cc1O` [PTEROLINUS A]: the half-inhibitory concentration (IC50) in experiment [2] was 0.33 µg/mL (≈ 1.1 µM); in experiment [9], 2.54 µg/mL (≈ 8.46 µM); in experiment [3] (a549), “Not Active”; in experiment [4] (ca9-22), “Not Active”; in experiment [5] (mda-mb-231), “Not Active”; in [6] (mcf7) it was “Not Active”. The IC50 result in [7] (hepg2) and in experiment [8] (hep 3b2) was “Not Active” throughout.
`C=C[C@H](C1=CC(O)(CC(C)=O)C(OC)=CC1=O)c1ccc(OC)c(O)c1` (single isomer, unassigned) [PTEROLINUS HB]: the inhibition at 10 µg/mL in [10] (Homo sapiens, Neutrophil) was found to be 29.4%. The “inhibition (INH)” value in experiment [1] was found to be 19.53%. Moreover, the IC50 in experiment [5] (setting [14]) came out at 2.85 µg/mL (≈ 7.95 µM); in experiment [7] (setting [16]), 3.65 µg/mL (≈ 10.2 µM).
`COC1=CC(=O)C2(C(C)C(O)c3ccc(OC)c(O)c3)OC2C1=O` (stereo not drawn) [PTEROLINUS D]: the “Ratio IC50” value in experiment [11] amounted to 1.9. For the same compound, the half-maximal inhibitory concentration (IC50) in experiment [2] was found to be 0.29 µg/mL (≈ 0.867 µM); in [9], 1.06 µg/mL (≈ 3.17 µM); in [5] (setting [14]), 4.89 µg/mL (≈ 14.6 µM); in [6] (setting [15]), 3.31 µg/mL (≈ 9.9 µM); in experiment [7] (setting [16]), 4.33 µg/mL (≈ 13 µM); in experiment [8] (setting [17]) it was 2.08 µg/mL (≈ 6.22 µM).
Consider `COc1cc2oc(-c3ccc(O)cc3)c(C)c2cc1O` [PTEROLINUS B], for which the half-inhibitory concentration (IC50) in [2] stood at 0.19 µg/mL (≈ 0.703 µM); in [9] it was 47.8 µg/mL (≈ 177 µM); in [3] (setting [12]) it was 2.34 µg/mL (≈ 8.66 µM); in [6] (setting [15]), 1.74 µg/mL (≈ 6.44 µM).
Regarding `C=C[C@H](C1=CC(=O)C(OC)=CC1=O)c1ccc(OC)c(O)c1`, the IC50 in experiment [2] came out at 0.47 µg/mL (≈ 1.57 µM); in experiment [9] it was 1.44 µg/mL (≈ 4.8 µM); in experiment [5] (setting [14]), 3.34 µg/mL (≈ 11.1 µM); in experiment [8] (setting [17]), 2.39 µg/mL (≈ 7.96 µM).
`COc1ccc([C@H]2Oc3cc(OC)c(OC)cc3[C@@H]2C)cc1O` [PTEROLINUS C]: in experiment [1], the inhibition at 10 µg/mL was 9.73%. Further, the IC50 in experiment [2] was 2.28 µg/mL (≈ 7.21 µM); in experiment [3] (setting [12]), > 19.4 µg/mL; in experiment [4] (setting [13]), > 19.4 µg/mL; in experiment [5] (setting [14]), > 19.4 µg/mL; in experiment [6] (setting [15]) it was > 19.4 µg/mL; in experiment [7] (setting [16]), > 19.4 µg/mL. In addition, in [8] (setting [17]), the IC50 is > 19.4 µg/mL.
For `O=c1cc(N2CCOCC2)oc2c(-c3ccccc3)cccc12` [LY-294002], the IC50 amounted to 1.18 µg/mL (≈ 3.84 µM) in experiment [2] and 1.99 µg/mL (≈ 6.47 µM) in [9].
On to `C=C[C@H](C1=CC(O)(CC(C)=O)C(OC)=CC1=O)c1ccc(OC)c(O)c1` (single isomer, unassigned; epimer 2) [PTEROLINUS HB], for which the results for the “inhibition (INH)” value in [10] and in [1] were 34.15% and 2.84%, respectively. In addition, the half-inhibitory concentration (IC50) in experiment [3] (setting [12]) is 3.97 µg/mL (≈ 11.1 µM).
Consider `COc1ccc(-c2oc3cc(OC)c(O)cc3c2C)cc1O` [DEHYDROMELANOXIN], for which the IC50 is 0.73 µg/mL (≈ 2.43 µM) in [2]; 3.69 µg/mL (≈ 12.3 µM) in experiment [9]; “Not Active” in [3] (a549); “Not Active” in experiment [4] (ca9-22); “Not Active” in [5] (mda-mb-231); “Not Active” in experiment [6] (mcf7). In addition, the concentration for half-maximal inhibition (IC50) entry in [7] (hepg2) and in experiment [8] (hep 3b2) was “Not Active” each time.
On to `COC1=CC(=O)C([C@@H](C)[C@@H](O)c2ccc(OC)c(O)c2)=CC1=O` [PTEROLINUS E], for which the concentration for half-maximal inhibition (IC50) in [9] came to 2.13 µg/mL (≈ 6.69 µM); in experiment [3] (setting [12]) it was 6.96 µg/mL (≈ 21.9 µM); in experiment [4] (setting [13]) it was 6.96 µg/mL (≈ 21.9 µM); in experiment [5] (setting [14]), 6.96 µg/mL (≈ 21.9 µM); in [6] (setting [15]) it was 6.96 µg/mL (≈ 21.9 µM); in experiment [7] (setting [16]), 6.96 µg/mL (≈ 21.9 µM). In addition, in experiment [8] (setting [17]), the half-maximal inhibitory concentration (IC50) was 6.96 µg/mL (≈ 21.9 µM).
`COc1ccc(-c2cc(=O)oc3cc(OC)c(O)cc23)cc1O` [MELANNEIN]: in [1], the inhibition at 10 µg/mL is -1.53%. The IC50 is 3.18 µg/mL (≈ 10.1 µM) in experiment [2]; > 17.1 µg/mL in experiment [3] (setting [12]); > 17.1 µg/mL in experiment [4] (setting [13]); > 17.1 µg/mL in experiment [5] (setting [14]); > 17.1 µg/mL in experiment [6] (setting [15]); > 17.1 µg/mL in experiment [7] (setting [16]). The IC50 in experiment [8] (setting [17]) was > 17.1 µg/mL.
On to `COc1ccc(C(=O)c2cc(O)c(OC)cc2O)cc1O` [MELANOXOIN], for which the 50% inhibitory concentration (IC50) in experiment [9] stood at 3.62 µg/mL (≈ 12.5 µM); in experiment [4] (setting [13]), 0.46 µg/mL (≈ 1.58 µM).
Take `C=C[C@@H](c1ccc(OC)c(O)c1)c1cc(O)c(C(=O)OC)cc1O` [PTEROLINUS F]: the 50% inhibitory concentration (IC50) was 3.22 µg/mL (≈ 9.75 µM) in [9]; 11.1 µg/mL (≈ 33.6 µM) in experiment [3] (setting [12]); 11.1 µg/mL (≈ 33.6 µM) in experiment [4] (setting [13]); 11.1 µg/mL (≈ 33.6 µM) in experiment [5] (setting [14]); 11.1 µg/mL (≈ 33.6 µM) in experiment [6] (setting [15]); 11.1 µg/mL (≈ 33.6 µM) in experiment [7] (setting [16]). Moreover, the half-inhibitory concentration (IC50) in [8] (setting [17]) came out at 11.1 µg/mL (≈ 33.6 µM).
